# Measured values taken from publication PMC3139708 (Nature chemical biology, 2011).
# “Also recorded” adds a separate entry of the source. Where a SMILES comes first, the peptide text is derived from it. [ ]: non-standard residue; d: D form. βAla = NCCC(=O)O
# Experiments:
# [1] = system: YFP-LID; experiment: Shield-dependent degradation of YFP-LID in NIH3T3 cells, flow cytometry; assay type: cell-based
# Method in brief: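 NIH3T3 cells were stably retrovirally transduced with YFP-FKBP(F36V) plus the 19-residue C-terminal peptide, with IRES-HcRed as infection marker. They were plated at 1 × 10⁵ per well and given vehicle or Shield-1 (1 pM–1 μM, or 1 μM for 24 h), then trypsinised. YFP was read by flow cytometry (typically 10,000 events) against untransduced-cell autofluorescence. Error bars are s.d. from at least two experiments.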
# [2] = system: FKBP; settings: relative to Shield-1; ref [19]; cited from earlier work
# [3] = molecular target: FKBP(F36V) (Homo sapiens, UniProt P62942, F37V); experiment: Fluorescence polarization competition binding against Fl-SLF; settings: polarization signal; Fl-SLF 1 nM, FKBP(F36V) 100 nM
# FKBP(F36V), sequence (P62942 whole entry F37V): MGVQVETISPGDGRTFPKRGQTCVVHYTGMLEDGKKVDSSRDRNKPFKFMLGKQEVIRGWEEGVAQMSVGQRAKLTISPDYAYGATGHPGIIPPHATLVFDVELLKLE
# Method in brief: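 Purified FKBP(F36V) and fluorescent Shield-1 analog Fl-SLF were held at fixed concentrations and incubated with a titration of synthetic test peptide. Tracer displacement was read as the decrease in fluorescence polarization.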
# [4] = system: Oct4-LID; experiment: Reprogramming of MEFs; assay type: cell-based, murine embryonic fibroblasts; settings: 2 μM Shield-1 from day 3 post-infection
# Method in brief: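 Fibroblasts came from transgenic mice carrying GFP driven by the Oct4 promoter. They were retrovirally transduced with Sox2, Myc, Klf4 and Oct4-LID, with untagged Oct4 as comparison. Vehicle or 2 μM Shield-1 was added on day 3 post-infection, and alkaline phosphatase staining was done on day 14. GFP-positive cells were moved to fresh feeder layer on day 19 and stained with APC anti-SSEA-1 on day 24.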
# [5] = system: YFP-FKBP(F36V)-degron-LPLPLP fusions (CL1, CyclinB, encephalomyocarditis virus degron); assay type: cell-based; settings: NIH3T3, flow cytometry
# [6] = system: YFP-LID fusion proteins in U2OS cells; experiment: YFP-LID degradation in transiently transfected U2OS cells; assay type: cell-based; settings: 24 hours Shield-1
# [7] = molecular target: FKBP domain; settings: ref [18],[26]; cited from earlier work
# [8] = system: YFP; experiment: Stability of YFP fused directly to the 19-residue peptide or its truncations; assay type: cell-based; settings: 1 μM Shield-1, 24 h, flow cytometry
# Method in brief: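 The 19-residue peptide was fused directly to YFP, without FKBP, and stably transduced into NIH3T3 cells by retrovirus. Cells were plated at 1 × 10⁵ per well, treated with vehicle or 1 μM Shield-1 for 24 h, trypsinised and analysed by flow cytometry (typically 10,000 events). Error bars are s.d. from at least two experiments.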
# [9] = system: YFP-LID; experiment: Time course of YFP-LID degradation and recovery in NIH3T3 cells, flow cytometry; assay type: cell-based; settings: NIH3T3, absence of cycloheximide
# Method in brief: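 Stably transduced NIH3T3 cells expressing YFP-LID were plated at 1 × 10⁵ cells/well. For degradation, Shield-1 was added and cells were sampled at various times. For recovery, Shield-1 was removed by changing to fresh growth medium containing 5 μM recombinant FKBP(F36V) at set times before analysis. YFP was read by flow cytometry, and the maximum fluorescence was set to 100%.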
# [10] = system: YFP-LID; experiment: Simultaneous use of LID and DD systems in NIH3T3 cells: YFP-LID; assay type: cell-based; settings: various concentrations of Shield-1, 24 h, flow cytometry and microscopy
# Method in brief: (§1)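 NIH3T3 cells stably co-transduced with YFP-LID and DD-mCherry were plated at 1 × 10⁵ cells/well. They were exposed to a range of Shield-1 concentrations for 24 h, then detached with trypsin-EDTA. YFP and mCherry were read in their respective channels by flow cytometry (typically 10,000 events) and by epifluorescence microscopy.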
# [11] = system: YFP-LID fusion proteins in HeLa cells; experiment: YFP-LID degradation in transiently transfected HeLa cells; assay type: cell-based; settings: 24 hours Shield-1
# [12] = system: actin-GFP-LID; experiment: Depletion of β-actin-AcGFP-LID in NIH3T3 cells, fluorescence microscopy; assay type: cell-based, human; settings: 2 μM Shield-1, 24 hours
# Method in brief: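 NIH3T3 fibroblasts were retrovirally co-transduced (4 μg/mL polybrene, 4 h, 37 °C; then 24–36 h in growth medium) with human β-actin fused to Aequorea coerulescens GFP plus LID, and with β-actin-mCherry to mark microfilaments. Cells were cultured ± Shield-1, and green and red actin filaments were imaged by epifluorescence microscopy with a 40x objective.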
# [13] = system: transcription factors fused to LID (Oct4, Klf4, Sox2, Myc, Lin28, Nanog); assay type: cell-based, human; Nanog mouse; settings: 2 μM Shield-1, 24 h, NIH3T3, immunoblot
# Method in brief: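 LID was fused to the C-terminus of each of six transcription factors. Each was retrovirally transduced into NIH3T3 cells separately (4 μg/mL polybrene, 4 h, 37 °C; 24–36 h integration) in DMEM with 10% donor bovine serum. Cells got vehicle or 2 μM Shield-1 for 24 h. Lysates were immunoblotted with anti-Oct4, anti-Klf4, anti-HA (Sox2, Myc, Lin28) or anti-Flag (Nanog). α-Tubulin was the loading control; untransduced cells were the reference.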
# [14] = system: DD-mCherry; experiment: Simultaneous use of LID and DD systems in NIH3T3 cells: DD-mCherry; assay type: cell-based; settings: various concentrations of Shield-1, 24 h, flow cytometry and microscopy
# Method in brief: as §1
compound,measurement,setting,value
CCC(CC)NC(=O)N1CCCC[C@H]1C(=O)O[C@H](CCc1ccc(OC)c(OC)c1)c1cccc(OCCN2CCOCC2)c1 [Shield-2],destabilization of the LID domain,"[1]; NIH3T3 cells, compared with Shield-1",can also destabilize the LID domain although with slightly reduced potency
same,binding potency for FKBP,[2],less potent binding ligand for FKBP
CC(C)C[C@H](NC(=O)[C@H](CC(C)C)NC(=O)[C@@H](NC(=O)[C@@H](NC(=O)CNC(=O)[C@H](CCC(=O)O)NC(=O)[C@H](C)NC(=O)[C@@H](NC(=O)[C@H](CCC(=O)O)NC(=O)[C@H](CCC(=O)O)NC(=O)[C@@H](NC(=O)CNC(=O)[C@H](CCCNC(=N)N)NC(=O)[C@@H](NC(=O)CCN)[C@@H](C)O)C(C)C)C(C)C)C(C)C)C(C)C)C(=O)N[C@@H](CCCNC(=N)N)C(=O)N[C@@H](CCCNC(=N)N)C(=O)N[C@@H](CCCNC(=N)N)C(=O)NCC(=O)N[C@@H](CC(N)=O)C(=O)O [19-residue peptide] (H-[βAla]TRGVEEVAEGVVLLRRRGN-OH; N-terminus and C-terminus assumed),displacement of tracer Fl-SLF from FKBP,[3],dose-dependent decrease in polarization signal
CC[C@H](C(=O)N1CCCC[C@H]1C(=O)O[C@H](CCc1ccc(OC)c(OC)c1)c1cccc(OCCN2CCOCC2)c1)c1cc(OC)c(OC)c(OC)c1 [Shield-1],reprogramming to iPS cells of cells expressing Oct4-LID in the presence of Shield-1,[4],unable to undergo reprogramming to iPS cells
same,YFP fluorescence levels in Shield-treated cells above the background autofluorescence,"[1]; relative to untransduced NIH3T3 cells, flow cytometry",10-20%
same,stability of YFP-FKBP-degron-LPLPLP fusions with Shield-1,[5],an increase in fluorescence was observed
same,degradation of YFP-LID fusion proteins,[6],could be degraded in transient transfected HeLa and U2OS cells
same,affinity for the FKBP domain,[7],sub-nanomolar
same,effect of Shield-1 on the stability of YFP-19mer,[8],this instability is not affected by Shield-1; also recorded: no effect on the stability of this fusion
same,time for YFP levels to be reduced 50% upon addition of Shield-1,[9],45 min
same,YFP-LID level,[10],dose-dependent depletion of YFP-LID
same,degradation of YFP-LID fusion proteins,[11],could be degraded in transient transfected HeLa and U2OS cells
same,GFP fluorescence of β-actin-GFP-LID after Shield-1,[12],GFP fluorescence was absent
same,degradation of LID-fused transcription factors,[13],all degraded in a Shield-1 dependent manner
same,mCherry (DD-mCherry) level,[14],simultaneous stabilization of mCherry
